Assay outcomes (PubChem)
SR-BI uptake up – activators of SR-BI mediated DiI-HDL uptake, primary screen, ldlA[mSR-BI] CHO cells, DiI fluorescence | 320,000 compounds, 0.096% hits | AID 504775, 2011 | activation, % at 12.5 µM | 3 h; 100 = double the neutral-control signal;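 active means mean replicate activation of at least 60% and every replicate at or above 60%; inconclusive means mean or all-replicate condition met, but not both; inactive means mean below 60% and not all replicates reaching 60%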;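 further: 0% = median plate neutral-control signal and 100% = twice that signal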
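Test system: SR-BI-overexpressing, LDLR-lacking CHO cells; Medium: Ham's F12 with 0.5% BSA, HEPES 25 mM, pH 7.4; Schedule: 3 h, 37 °C; Technique: bottom-read fluorescence, 550/595 nm.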
SR-BI DiI inh – inhibitors of SR-BI mediated HDL lipid uptake, primary screen, ldlA[mSR-BI] cells, fluorescence, single point; Scavenger receptor class B member 1 (Mus musculus), Q61009; ldlA[mSR-BI] CHO cells, DiI-HDL uptake fluorescence, 3 h; inhibition, % at 12.5 µM; 320,000 compounds, 0.96% hits; AID 488896, 2010;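 active means mean replicate inhibition of at least 70% and a set share of replicates each scoring 70 or more; inconclusive means meets just one of the two criteria; inactive means fails both criteria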;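 further: 0% = median of neutral control wells and 100% = median of positive control wells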
SMARCA2 act – SMARCA2 (BRM) function activators, primary screen, cell-based, luminescence, high throughput; MG213 cells, MMTV-luciferase reporter, dexamethasone, overnight; activation, % at 9.1 µM; 370,000 compounds, 1% hits; in the data active means activation above about 7.8%;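 further: 0% = vehicle wells and 100% = reference activator wells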
AHR activator – AHR activators, primary screen, cell-based, luminescence, luciferase reporter, human. AID 2796, 2010. AHR-responsive luciferase reporter cells. 320,000 compounds, 2.5% hits. activation, % at 5 µM. Aryl hydrocarbon receptor (Homo sapiens), P35869; in the data active means activation above about 47%;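 further: 0% = vehicle wells and 100% = reference agonist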
Target sequence (P35869 whole entry, looked up): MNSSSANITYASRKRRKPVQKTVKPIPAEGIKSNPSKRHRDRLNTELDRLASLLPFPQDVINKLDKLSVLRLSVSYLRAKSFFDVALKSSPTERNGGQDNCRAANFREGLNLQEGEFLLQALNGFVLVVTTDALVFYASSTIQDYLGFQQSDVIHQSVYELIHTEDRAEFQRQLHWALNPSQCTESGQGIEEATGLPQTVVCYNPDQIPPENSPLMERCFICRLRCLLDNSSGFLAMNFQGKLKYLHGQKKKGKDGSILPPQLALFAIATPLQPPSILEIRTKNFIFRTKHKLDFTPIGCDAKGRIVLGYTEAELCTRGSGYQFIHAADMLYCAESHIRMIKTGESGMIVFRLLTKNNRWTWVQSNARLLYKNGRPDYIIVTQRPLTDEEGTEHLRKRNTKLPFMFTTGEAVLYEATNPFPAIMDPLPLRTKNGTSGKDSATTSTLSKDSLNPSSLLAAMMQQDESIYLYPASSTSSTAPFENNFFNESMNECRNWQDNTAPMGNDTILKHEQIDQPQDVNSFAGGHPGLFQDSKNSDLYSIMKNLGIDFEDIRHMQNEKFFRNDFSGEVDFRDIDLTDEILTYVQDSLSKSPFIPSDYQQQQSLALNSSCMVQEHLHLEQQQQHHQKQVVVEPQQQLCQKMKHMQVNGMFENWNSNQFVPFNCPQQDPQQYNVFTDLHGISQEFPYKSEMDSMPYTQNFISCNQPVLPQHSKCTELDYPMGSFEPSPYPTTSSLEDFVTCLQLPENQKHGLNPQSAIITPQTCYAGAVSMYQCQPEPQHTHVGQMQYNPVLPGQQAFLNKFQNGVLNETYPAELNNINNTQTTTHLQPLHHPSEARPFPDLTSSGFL
Hep lipid drop – inhibitors of hepatocyte lipid droplet formation, primary screen, imaging, high-throughput imaging, BODIPY stain; AML12 mouse hepatocytes, oleate lipid droplets; inhibition, % at 6.5 µM; 240,000 compounds, 0.4% hits; AID 1656, 2009;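 active means lipid droplet intensity inhibited by at least 50%, with more than 500 cells counted; inconclusive means wells with under 300 cells, treated as cytotoxic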
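Assay system: AML12 mouse liver cells | Compound: 6.5 µM single-point dosing | Schedule: Overnight exposure | Technique: Fluorescence imaging, 20x objective, two fields per well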
Yeast superoxide – reduction of superoxide in aged yeast, primary screen, HTS | S. cerevisiae aged cells, superoxide DHE fluorescence; hits give low values | superoxide response (% of plate mean), % at 10 µM | 330,000 compounds, 0.18% hits;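 active means superoxide response under a set limit, about three screen SD below normal, cut at about 65% in these data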;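 further: yeast aged for seven days with compound at 30 °C before DHE staining; 100% = average MFI of all compound-treated wells on the plate with controls excluded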
AHR act cf – AHR activators, confirmation, cell-based, luminescence, luciferase reporter, human; shares compounds with AHR activator; human cells, AHR-responsive luciferase reporter; activation, % at 9 µM; 2,300 compounds, 87% hits; AID 2845, 2010; in the data active means activation above about 49%;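 further: HepG2 hepatoma cells carrying a DRE-driven firefly luciferase reporter; 0% = vehicle wells and 100% = reference agonist wells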
PXR counter – human PXR activators, counter-screen for AHR activator project, cell-based, luciferase luminescence | cell-based PXR reporter | 2,300 compounds, 88% hits | shares compounds with AHR activator | activation, % at 11.6 µM | AID 434939, 2010; in the data active means activation above about 11%;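 further: human hepatoma DPX-2 cells expressing full-length human PXR; 0% = DMSO and 100% = reference agonist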
* hit, by the source's call; ? = inconclusive; / = no result shown. Most compounds without a hit are left out; they make up all but 4.3% or so of the library.

SMILES	SR-BI uptake up	SR-BI DiI inh	SMARCA2 act	AHR activator	Hep lipid drop	Yeast superoxide	AHR act cf	PXR counter
Cc1nc(NCCCN2CCOCC2)c2cnn(-c3ccccc3)c2n1	21	-21	2	/	/	/	/	/
CC(=O)c1sc(N/N=C/c2cccc(O)c2)nc1C	/	/	2	1	9	97	/	/
Cn1c(/C=N/Nc2nc3ccccc3[nH]2)nc2ccccc21	-2	2	5	88*	-15	88	60*	9
Nc1cccc(-c2nc3ccccc3s2)c1	-2	2	2	116*	14	95	96*	8
Fc1ccccc1Cn1ccc2ccc(-c3ccc4ccn(Cc5ccccc5F)c4c3)cc21	/	/	2	/	/	/	/	/
Cc1nn(Cc2ccccc2Cl)c2sc(C(=O)Nc3nccs3)cc12	-19	19	-2	102*	-6	112	119*	99*
Cc1nn(-c2ccccc2)c2sc(C(=O)NCC3CCCO3)cc12 (configuration not stated)	/	/	-3	/	/	/	/	/
NC(=S)N/N=C/c1ccc(-c2ccc([N+](=O)[O-])cc2)o1	-71	71*	-1	92*	3	104	118*	14*
COc1ccc(-c2nc3ccccc3s2)cc1O	-21	21	-4	82*	-7	111	76*	11*
O=C1c2cccc3cccc(c23)C(=O)N1c1ccccn1	15	7	-1	-3	9	96	/	/
Cc1cc(-c2ccccc2)nc(N2CCN(c3ccccn3)CC2)n1	-9	9	-2	81*	/	102	93*	19*
Cc1ccc(NCc2nc3ccccc3n2C)cc1C	39	-39	6	103*	-8	98	127*	26*
COc1ccc2c(c1)[nH]c1c(=O)n(CCN(C)C)cnc12	9	-9	1	19	-9	109	/	/
Cc1ccc(C(=O)NC2CCCCN(Cc3ccc(Cl)cc3)C2=O)c(C)c1 (configuration not stated)	/	/	-3	/	/	/	/	/
Fc1ccccc1/C=N/n1cc(-c2ccccc2)[nH]c1=S	/	/	-1	87*	5	86	112*	45*
Cc1cccc(NC(=S)NC(=O)C2CC2)c1	-4	4	/	8	-74	109	/	/
COC(=O)C1=C(C)N(C)C(=NCc2ccc(OC)cc2)NC1c1cccc(Cl)c1 (configuration not stated)	/	/	-2	/	/	/	/	/
CC1=CCC2C(=O)N(c3ccc(C)c(Br)c3)C(=O)C2C1 (configuration not stated)	7	-7	7	90*	16	91	3	87*
Cc1[nH]c2ccccc2c1C(=O)/C=C/c1ccccc1	/	/	5	166*	/	104	140*	200*
Cc1cc(NC(=O)c2ccc(Cl)cc2)cc(C)c1OCC(=O)N1CCOCC1	-57	57	1	7	41	112	/	/
CC(C)C[C@H]1COc2cccc(F)c2S(=O)(=O)N1	/	/	-2	/	/	/	/	/
Cn1c(=O)oc2cc(S(=O)(=O)N3CCN(C(=O)C4CCCO4)CC3)ccc21 (configuration not stated)	/	/	1	/	/	/	/	/
Cc1cccc(-c2nc(C#N)c(NC3CCCCC3)o2)c1	-16	16	1	145*	/	92	7	86*
Cc1cccc(Nc2nc(-c3cccs3)cs2)n1	-52	52	0	87*	-4	102	161*	21*
CC(=O)Nc1c(C(=O)Nc2ccc3c(c2)OCO3)oc2ccccc12	-27	27	3	113*	11	111	147*	35*
SMILES	SR-BI uptake up	SR-BI DiI inh	SMARCA2 act	AHR activator	Hep lipid drop	Yeast superoxide	AHR act cf	PXR counter
CCCCN1CC(COCc2ccccc2)Oc2cccc(NCc3cc(OC)c(OC)c(OC)c3)c2S1(=O)=O (configuration not stated)	/	/	-3	/	/	/	/	/
CSc1ccc(C2Nc3ccccc3-c3cc(C)nn32)cc1 (configuration not stated)	-63	63	0	101*	/	95	100*	29*
CCn1cc(Br)c(C(=O)Nc2ccc(Cl)cc2Cl)n1	12	-12	-3	82*	7	99	126*	11*
Cc1c(C(=O)/C=C/c2cccs2)oc2ccc(F)cc12	-14	14	2	81*	5	98	103*	76*
Cc1cccc(NC(=O)c2cnc3scc(C)n3c2=O)c1	4	-3	5	79*	-9	110	96*	57*
Cc1cc(C)c2c(C)c(C(=O)NCc3ccncc3)oc2c1	-21	21	-6	83*	-23	96	73*	24*
COCCn1c(SCC(=O)Nc2ccccc2OC)nc2c([nH]c3ccccc32)c1=O	-14	14	-2	85*	-2	123	84*	179*
c1cc(CSc2nnc(-c3ccc4c(c3)OCO4)o2)ccn1	6	-6	2	88*	/	106	52*	24*
CCc1cc2c(nc1CC)CCCN2Cc1ccccc1C(F)(F)F	/	/	-4	/	/	/	/	/
COc1ccc2nccc(/C=C/c3ccnc4ccc(OC)cc34)c2c1	/	/	-4	105*	1	134	96*	34*
Cc1cccc(NC(=O)CSc2nnc(-c3cccnc3)n2Cc2ccco2)c1C	/	/	-2	/	/	/	/	/
CCn1ncc(-c2cc(C(=O)O)no2)c1C	27	-27	-1	80*	-14	87	6	3
CCCC[C@H]1C2CC(OC(=O)Nc3ccc(Cl)cc3)C(C2)[C@H]2CCCCN21 (some centres not stated)	/	/	-4	/	/	/	/	/
Cc1nn(-c2ccccc2)c(C)c1/C=N/Nc1nc2ccccc2[nH]1	-57	57	6	181*	-3	90	34	26*
COC(=O)c1cc(-c2c(C)noc2C)c(=O)n2c1CCC2	/	/	3	/	/	/	/	/
Cn1ncc2c(Nc3ccc(Br)cc3)nc(Nc3ccc(Br)cc3)nc21	-68	68	-4	112*	18	102	104*	13*
